KCNK9 block – KCNK9 potassium channel inhibitors, primary screen, HEK293 cells, thallium flux; FluxOR thallium flux fluorescence; active compounds read low; AID 488922, 2010; Potassium channel subfamily K member 9 (Homo sapiens), Q9NPC2; 310,000 compounds, 1.2% hits; B-score at 10 µM;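 active means ratio B-score over 3 SD below the library mean, with starting fluorescence within 5 SD of its mean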;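 further: negative B-score means less thallium flux so channel inhibition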
hERG rescue – hERG rescue from dofetilide block, primary screen, cell-based, CHO-hERG, FluxOR thallium flux, dofetilide IC70 | Voltage-gated inwardly rectifying potassium channel KCNH2 (Homo sapiens), Q12809 | activation (rescue from dofetilide block), less the hit threshold, % at 10 µM | 310,000 compounds, 0.51% hits | dofetilide IC70 present;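 active means activation above the mean of controls blocked by dofetilide plus 5 SD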;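 further: thallium influx through hERG after potassium depolarization seen as dye fluorescence rise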
KCNK3 inh – human KCNK3 channel inhibitors, primary screen, CHO cells, FluxOR thallium flux, B-score; 340,000 compounds, 0.84% hits; B-score at 10 µM; FluxOR fluorescence; active compounds read low; AID 602410, 2012; Potassium channel subfamily K member 3 (Homo sapiens), O14649;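 active means B-score under library mean minus 4 SD, starting fluorescence ratio at most library mean plus 5 SD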;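 further: more negative B-score means stronger inhibition of thallium flux through KCNK3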
KCNQ1 block – inhibitors of human KCNQ1 channel, primary screen, cell-based, thallium flux, high-throughput | CHO-K1 KCNQ1, FluxOR thallium flux fluorescence; active compounds read high | Potassium voltage-gated channel subfamily KQT member 1 (Homo sapiens), P51787 | B-score at 10 µM | 310,000 compounds, 1.3% hits;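 active means compounds whose thallium flux B-score, printed positive for inhibition, exceeds three library SD while starting fluorescence stays within three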;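 further: channel opened by potassium depolarization with thallium stimulus after 20 min compound exposure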
KCNQ1 act – potentiators or activators of KCNQ1 channel, primary screen, cell-based, thallium flux, high-throughput; Potassium voltage-gated channel subfamily KQT member 1 (Homo sapiens), P51787; CHO-K1 KCNQ1, thallium flux FluxOR fluorescence; active compounds read high; B-score at 10 µM; 310,000 compounds, 0.35% hits; AID 2648, 2010;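 active means fluorescence ratio B-score, a plate-corrected score, at least three library SD, with initial intensity B-score within 5 SD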
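Medium – assay buffer, equal DMSO in all wells · Material – CHO-K1 cell line with stable KCNQ1 potassium channel expression · Signal – kinetic FluxOR thallium fluorescence, 10-s 1-Hz baseline, 110-s post-stimulus read · Compound – single concentration per compound, DMSO matched to controls · Schedule – 37 °C overnight plating, 90-min dark dye load, 20-min compound pretreatment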
KCNK9 block conf – KCNK9 potassium channel inhibitors, confirmation, HEK293 cells, thallium flux, duplicate; shares compounds with KCNK9 block; AID 492992, 2010; inhibition, % at 10 µM; FluxOR thallium flux fluorescence; 4,900 compounds, 43% hits;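 active means thallium signal inhibited by more than 5 SD of the compound-free buffer control wells, on both duplicate plates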;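 further: 0% = assay buffer control wells without compound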
Kir21 sel – mouse Kir2.1 channel inhibition, confirmation, selectivity assay for KCNK9 modulator project, cell-based, HEK293, thallium flux; shares compounds with KCNK9 block; Kir2.1 cells, FluxOR thallium flux fluorescence; inhibition, % at 10 µM; 4,900 compounds, 4% hits;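 active means thallium signal drop more than 5 SD beyond the mean of the no-compound control wells, seen in both duplicate plates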;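 further: signal is fluorescence rise after thallium addition divided by baseline fluorescence; plate controls were assay buffer only for no effect and full block by chlorpromazine control for full effect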
Target sequence (P35561 whole entry, looked up): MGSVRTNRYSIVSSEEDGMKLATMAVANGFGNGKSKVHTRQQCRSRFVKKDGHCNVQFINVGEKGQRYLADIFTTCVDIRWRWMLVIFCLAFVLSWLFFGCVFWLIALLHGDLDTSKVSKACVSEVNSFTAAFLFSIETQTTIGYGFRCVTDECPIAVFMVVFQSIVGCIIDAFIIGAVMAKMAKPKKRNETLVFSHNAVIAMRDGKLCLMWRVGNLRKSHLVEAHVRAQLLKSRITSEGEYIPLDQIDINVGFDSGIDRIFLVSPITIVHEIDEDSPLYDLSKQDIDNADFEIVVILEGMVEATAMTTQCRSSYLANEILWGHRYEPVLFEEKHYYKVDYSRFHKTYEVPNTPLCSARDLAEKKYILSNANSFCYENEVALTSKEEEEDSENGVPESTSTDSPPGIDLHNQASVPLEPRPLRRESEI
HEK293 Tl ctr – thallium flux in non-induced HEK293 cells, confirmation, counter-screen for KCNK9 inhibitor project, cell-based, second counter screen, non-induced KCNK9-HEK293. FluxOR thallium flux. inhibition, % at 10 µM. AID 492997, 2010. 4,900 compounds, 40% hits. shares compounds with KCNK9 block;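 active means thallium signal drop beyond 5 SD of the untreated control mean, on both duplicate plates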;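 further: plate controls were buffer only IC0 wells for no effect and SID17386958 at its maximal inhibitory level for full effect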
KCNK3 confirm – retest of human KCNK3 channel inhibitors, confirmation, CHO cells, FluxOR thallium flux, triplicate | FluxOR fluorescence; 0% buffer, 100% carvedilol maximal block | 2,400 compounds, 99% hits | ratio percent of control, % at 10 µM | AID 651638, 2012 | shares compounds with KCNK3 inh;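 active means ratio percent of control, averaged over triplicates, above buffer control mean plus 5 SD, cut at about 64% in these data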;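 further: ratio is the fluorescence rise from min to max over baseline after thallium stimulus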
KCNK3 noninduced – thallium flux inhibition in non-induced cells, primary screen, counter-screen for KCNK3 inhibitor project, cell-based, non-induced KCNK3 line, FluxOR thallium, triplicate; shares compounds with KCNK3 inh; non-induced KCNK3 parental cells; active compounds read low; thallium flux ratio (lower = more inhibition) at 10 µM; 2,400 compounds, 40% hits;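 active means thallium flux ratio, averaged over three wells, more than 5 SD below the buffer control mean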;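 further: host cells are CHO cells without KCNK3 induction; ratio is peak minus trough fluorescence over baseline then normalized to buffer controls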
Numbers without * were called inactive; i = inactive; x = not tested or not shown. Most compounds without a hit are left out; they make up all but 3.1% or so of the library.

SMILES	KCNK9 block	hERG rescue	KCNK3 inh	KCNQ1 block	KCNQ1 act	KCNK9 block conf	Kir21 sel	HEK293 Tl ctr	KCNK3 confirm	KCNK3 noninduced
O=C(Nc1ccon1)c1cc(-c2ccccc2)nc2ccccc12	x	x	i	x	x	x	x	x	x	x
CCN(C(=O)CN1C(=O)NC(c2ccccc2)(c2ccc(C)c(C)c2)C1=O)C1CCCCC1 (stereo not given)	x	x	i	x	x	x	x	x	x	x
Fc1ccc(N2CCN(C(c3cccs3)c3nnnn3CCc3ccccc3)CC2)cc1 (stereo not given)	-13*	-5	-12*	i	i	68%*	i	32%*	126*	0.15*
Cc1ccc(Cl)cc1NC(=S)N(Cc1ccco1)C(C)c1cccs1 (stereo not given)	-9.6*	-9	-11*	i	i	47%*	i	37%*	124*	0.15*
Clc1ccccc1OCc1nnc(-c2ccccc2Br)o1	i	1	i	i	i	x	x	x	x	x
CCC(C(=O)NCCCc1ccccc1)c1ccccc1 (stereo not given)	i	-14	i	i	i	x	x	x	x	x
CCc1ccc(NC(=O)Nc2ccsc2C(=O)OC)cc1	i	-16	-11*	i	i	x	x	x	89*	i
COc1cc(/C=N/Nc2nc(Nc3ccc(C)cc3)nc(-n3nc(C)cc3C)n2)cc(OC)c1OC	i	-13	i	i	i	x	x	x	x	x
O=C(COC(=O)c1ccc(F)cc1F)c1ccc[nH]1	x	x	i	x	x	x	x	x	x	x
CC(=O)OCC(=O)C1CCC2C3CCC4=CC(=O)C=CC4(C)C3CCC12C (stereo not given)	x	x	i	x	x	x	x	x	x	x
O=c1c2cccnc2n(-c2ccccc2)n1Cc1c(Cl)cccc1Cl	i	-3	i	i	i	x	x	x	x	x
Cc1ccc2nc3sc(C(=O)N4CCCc5ccccc54)c(N)c3cc2c1	-11*	-20	-9.1*	i	i	53%*	i	52%*	135*	0.083*
COC(=O)C1=C(C)N=C2SC(C)C(=O)N2C1c1cccc(F)c1 (stereo not given)	-13*	-7	-12*	i	i	74%*	i	50%*	102*	i
COc1ccc2c(c1)c(CC(=O)Nc1ccc(C(C)=O)cc1)c(C)n2C(=O)c1ccc(Cl)cc1	i	-1	i	i	i	x	x	x	x	x
COC(=O)Cn1c(=O)n(CCc2ccccc2)c(=O)c2c3c(sc21)CCCC3	i	-10	i	i	i	i	i	i	x	x
O=C(N/N=C/c1ccccc1)c1sccc1OCc1ccc(F)cc1	-15*	-10	-9.5*	i	i	65%*	i	41%*	109*	i
Cc1cc(C)cc(OCC(=O)Nc2cccc(-c3nnc(-c4ccco4)o3)c2)c1	-10*	-28	-12*	i	i	44%*	i	60%*	115*	i
Cc1c(C(=O)c2ccc(Cl)c(Cl)c2)cnc2cc3c(cc12)OCO3	-9.9*	-6	-11*	i	i	73%*	i	44%*	100*	i
Cc1ccc(O)c(-c2cc(C(=O)NCc3ccncc3)[nH]n2)c1	-11*	-4	-9.2*	i	i	55%*	i	30%*	107*	i
Cc1cccc(NC(=O)c2ccc(COc3ccc(Cl)cc3Cl)o2)n1	i	-4	i	i	i	i	i	i	x	x
COc1ccccc1NC(=O)c1ccc(NC(=O)CN(C)Cc2ccccc2F)cc1	-9.1*	-21	-11*	i	i	36%*	i	i	97*	i
CCn1cc(Br)c(C(=O)Nc2ccc(C(=O)OC(C)C)cc2)n1	-11*	-5	-9.7*	i	i	41%*	i	26%*	99*	i
CCCCCCCCn1c2c(c(=N)c3ccccc31)CCC2	-16*	-27	i	11*	i	51%*	83%*	i	140*	0.14*
CCOc1ccc(/C=C/C(O)=C2/C(=O)N(C)C3(C)CC2c2ccccc2O3)cc1OC (stereo not given)	i	-11	-9.9*	i	i	x	x	x	88*	i
CCC1SC2=NC(C)=C(C(=O)OC)C(c3ccc(C(=O)OC)cc3)N2C1=O (stereo not given)	i	0	i	i	i	x	x	x	x	x
SMILES	KCNK9 block	hERG rescue	KCNK3 inh	KCNQ1 block	KCNQ1 act	KCNK9 block conf	Kir21 sel	HEK293 Tl ctr	KCNK3 confirm	KCNK3 noninduced
CN(C)CC/C=C1/c2cc(F)ccc2Sc2ccc(Cl)cc21	i	-7	i	i	i	i	i	i	x	x
CC(=N\Nc1ccc(Cl)cc1)/C(=N/O)C(=O)Nc1ccccc1	i	-3	i	i	i	x	x	x	x	x
COc1ccc(NC(=O)c2c(F)cccc2Cl)cc1S(=O)(=O)N1CCOCC1	x	x	i	x	x	x	x	x	x	x
N#CC(C#N)=c1ccc2c(c1)N1C3=C(CCCC3)CC3CCCCC31N=2 (stereo not given)	-16*	-28	-9.8*	14*	i	67%*	i	45%*	130*	0.11*
Cc1ccc(C(c2ccc(C)o2)c2cccc([N+](=O)[O-])c2O)o1	-11*	-18	-9.8*	i	i	26%*	i	i	114*	0.15*
Clc1ccc(-n2cccc2CN2CCc3c([nH]c4ccccc34)C2c2ccccn2)nc1 (stereo not given)	-8.5*	-25	-10*	i	i	38%*	i	25%*	125*	0.14*

From PubChem BioAssay
